Measurements as given in ChEMBL document CHEMBL1240504, “Synthesis of substituted thieno[2,3-d]pyrimidine-2,4-dithiones and their S-glycoside analogues as potential antiviral and antibacterial agents” (Eur J Med Chem, 2010).
Converted amounts (≈) assume the structure as drawn.

Columns and labels:
[1] = test system: Staphylococcus aureus; experiment: Antibacterial activity against Staphylococcus aureus MTCC 1144 at 64 mg/ml after 16 hrs by disk diffusion test; format: functional; details: MTCC 1144, 16 h, read-out: IZ
How it was run: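 Disk diffusion (zone of inhibition). Bacterial isolate spread evenly over an agar plate. A filter disk carrying a known amount of compound was placed on the surface and the compound left to diffuse. The inhibition zone in the lawn was read after 16 h incubation.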

[2] = test system: Escherichia coli; experiment: Antibacterial activity against Escherichia coli MTCC 41 after 12 to 16 hrs by turbidity assay; format: functional
How it was run: (§1)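 Broth dilution MIC in LB broth. Tubes inoculated, incubated 12–16 h and scored by eye for turbidity (growth) versus clear (no growth).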

[3] = Therapeutic index, ratio of IC50 for human CEM cells to EC50 for HIV1; format: cell-based, CCRF-CEM; details: read-out: Ratio IC50/EC50
How it was run: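 CEM T4 lymphocytes, with or without HIV-1, were incubated with serially diluted compounds (DMSO solution diluted 1:100 in medium; 1:200 final dilution after cells and virus were added) at 37 °C in 5% CO2 for 6 days. Controls were untreated and AZT-treated. Read-out was XTT formazan, measured spectrophotometrically plus microscopy. EC50 is 50% protection from cytopathic effect; IC50 is 50% growth inhibition in uninfected cultures.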

[4] = test system: Human immunodeficiency virus 1; experiment: Antiviral activity against HIV1 infected in human CEM cells assessed as protection against virus-induced cytopathic effect after 6 days by XTT assay; format: functional, organism-based; details: Human immunodeficiency virus 1, CCRF-CEM, 144 h
How it was run: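 CEM T4 lymphocytes received serially diluted compounds (DMSO stock diluted 1:100 in medium, 1:200 final dilution), then HIV-1. Incubated 6 days at 37 °C, 5% CO2. Formazan read spectrophotometrically after XTT, with microscopic check for viable cells. EC50 is the concentration giving 50% protection against the HIV cytopathic effect. AZT-treated wells served as positive control.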

[5] = test system: Staphylococcus aureus; experiment: Antibacterial activity against Staphylococcus aureus MTCC 1144 after 12 to 16 hrs by turbidity assay; format: functional; how it was run: as §1
[6] = test system: Escherichia coli; experiment: Antibacterial activity against Escherichia coli MTCC 41 at 64 mg/ml after 16 hrs by disk diffusion test; format: functional; parameters: dose or concentration left out as unconfirmed; details: MTCC 41, 16 h, read-out: IZ
[7] = test system: CCRF-CEM; experiment: Cytotoxicity against […] human CEM cells after 6 days by XTT assay; format: cell-based; details: 144 h
How it was run: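 Uninfected CEM cultures given serial compound dilutions (DMSO, 1:200 final dilution). Incubated 6 days at 37 °C, 5% CO2, then read by XTT formazan. IC50 is the molar concentration causing 50% inhibition of cell growth.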

[8] = test system: Pseudomonas putida; experiment: Antibacterial activity against ampicillin-resistant Pseudomonas putida MTCC 1072 at 128 mg/ml after 16 hrs by disk diffusion test; format: functional; parameters: dose or concentration left out as unconfirmed; details: MTCC 1072, 16 h, read-out: IZ
[9] = test system: Human alphaherpesvirus 1; experiment: Antiviral activity against HSV1 infected in african green monkey Vero cells after 6 hrs by plaque reduction assay; format: functional; parameters: scale not given: the % may be the effect or the level left
How it was run: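 Modified plaque reduction in 96-well trays with no thickening overlay. Compounds dissolved in DMSO and diluted into medium, then serially diluted and added in triplicate to confluent Vero monolayers. Titred HSV-1 added in medium with 10% calf serum. Incubated 6 h at 37 °C, 5% CO2. Cells fixed with 3.7% formaldehyde and examined visually. The end-point concentration was taken from the dilution series.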

[10] = test system: Vero; experiment: Cytotoxicity against african green monkey Vero cells assessed as loss of monolayer present around the plaques; format: cell-based; details: Chlorocebus sabaeus
How it was run: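 Vero monolayers in serial-dilution trays with HSV-1, run in triplicate, 6 h at 37 °C, 5% CO2. Cells fixed with 3.7% formaldehyde and examined visually. IC50 is the concentration giving about 50% loss of the monolayer around HSV-1 plaques.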

[11] = test system: Pseudomonas putida; experiment: Antibacterial activity against ampicillin-resistant Pseudomonas putida MTCC 1072 after 12 to 16 hrs by turbidity assay; format: functional; how it was run: as §1
[12] = test system: Escherichia coli; experiment: Antibacterial activity against Escherichia coli MTCC 41 at 128 mg/ml after 16 hrs by disk diffusion test; format: functional; parameters: dose or concentration left out as unconfirmed; details: MTCC 41, 16 h, read-out: IZ
[13] = test system: Staphylococcus aureus; experiment: Antibacterial activity against Staphylococcus aureus MTCC 1144 at 128 mg/ml after 16 hrs by disk diffusion test; format: functional; parameters: dose or concentration left out as unconfirmed; details: MTCC 1144, 16 h, read-out: IZ
[14] = test system: Pseudomonas putida; experiment: Antibacterial activity against ampicillin-resistant Pseudomonas putida MTCC 1072 at 64 mg/ml after 16 hrs by disk diffusion test; format: functional; parameters: dose or concentration left out as unconfirmed; details: MTCC 1072, 16 h, read-out: IZ

Structure (SMILES)	zone of inhibition at 64000 µg/mL [1] [mm]	MIC [2] [µg/mL]	selectivity ratio [3]	EC50 [4] [nM]	MIC [5] [µg/mL]	zone of inhibition [6] [mm]	IC50 [7] [nM]	zone of inhibition [8] [mm]	Activity [9] [%]	IC50 [10] [nM]	MIC [11] [µg/mL]	zone of inhibition [12] [mm]	zone of inhibition [13] [mm]	zone of inhibition [14] [mm]
S=c1[nH]c(=S)c2c3c(sc2[nH]1)CCCC3	< 1	64 (≈ 252 µM)	> 15.4	> 100000	128 (≈ 503 µM)	> 3	6500	> 3	0	70	128 (≈ 503 µM)	> 3	> 3	< 1
CC(=O)OC[C@H]1O[C@@H](Sc2nc3sc4c(c3c(=S)[nH]2)CCCCC4)[C@@H](OC(C)=O)[C@@H]1OC(C)=O	< 1	> 128	> 1	> 100000	> 128	< 1	> 100000	< 1	0	1150	> 128	< 1	< 1	< 1
OC[C@H]1O[C@@H](Sc2nc3sc4c(c3c(=S)[nH]2)CCCCC4)[C@H](O)[C@@H](O)[C@@H]1O	< 1	> 128			> 128	< 1		< 1			> 128	< 1	< 1	< 1
CSc1nc2sc3c(c2c(=S)[nH]1)CCCCC3	> 2	128 (≈ 453 µM)	> 1	> 100000	128 (≈ 453 µM)	< 1	> 100000	> 3	0	450	128 (≈ 453 µM)	> 3	> 3	< 1
Cc1cn([C@H]2C[C@H](N=[N+]=[N-])[C@@H](CO)O2)c(=O)[nH]c1=O [ZIDOVUDINE]							700							
CC(=O)c1nn(-c2ccc(Cl)cc2)c2nc3sc4c(c3c(=S)n12)CCCC4			> 1	> 100000			> 100000		0	90				
CC1(C)S[C@@H]2[C@H](NC(=O)[C@H](N)c3ccccc3)C(=O)N2[C@H]1C(=O)O [AMPICILLIN]	> 5	16 (≈ 45.8 µM)				> 5		0			> 256	> 5	> 5	0
CC(=O)OC[C@H]1O[C@@H](Sc2nc3sc4c(c3c(=S)[nH]2)CCCCC4)[C@H](OC(C)=O)[C@@H](OC(C)=O)[C@@H]1OC(C)=O	> 2	> 128			> 128	> 2		> 3			128 (≈ 214 µM)	> 2	> 2	> 2
CSc1nc2sc3c(c2c(=S)[nH]1)CCCC3	< 1	128 (≈ 477 µM)	> 1	> 100000	128 (≈ 477 µM)	< 1	> 100000	> 3	0	640	128 (≈ 477 µM)	> 3	> 3	< 1
S=c1c2c3c(sc2nc2n(-c4ccccc4)nc(-c4ccccc4)n12)CCCC3	< 1	128 (≈ 309 µM)			128 (≈ 309 µM)	< 1		> 3			128 (≈ 309 µM)	> 3	> 3	< 1
